Measured values: ChEMBL document CHEMBL2434944, “Novel acetamidothiazole derivatives: synthesis and in vitro anticancer evaluation” (Eur J Med Chem, 2013)

Legend:
[1] = tested on: DU-145; assay: Growth inhibition of human DU145 cells assessed as cell growth at 10^-5 M after 48 hrs by sulforhodamine B assay relative to control; type: functional; conditions: DU-145, 48 h, read-out: Activity
Method in brief: (§1)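 NCI-60 single-dose screen at 10^-5 M. Cells grown in RPMI 1640 with 5% FBS and 2 mM L-glutamine, plated at 5,000–40,000 cells/well according to doubling time, and preincubated 24 h at 37°C, 5% CO2. Compound dissolved in DMSO and added. Exposure 48 h. Adherent cells fixed with cold TCA (10% final), suspension cells with 16% final TCA. Read-out is 0.4% SRB staining, dye solubilised in 10 mM Tris, absorbance at 515 nm. Percent growth is calculated against the time-zero plate and untreated control.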

[2] = tested on: SF-268; assay: Growth inhibition of human SF268 cells assessed as cell growth at 10^-5 M after 48 hrs by sulforhodamine B assay relative to control; type: functional; conditions: SF-268, 48 h, read-out: Activity; method in brief: as §1
[3] = tested on: SR; assay: Growth inhibition of human SR cells assessed as cell growth at 10^-5 M after 48 hrs by sulforhodamine B assay relative to control; type: functional; conditions: read-out: Activity
Method in brief: (§2)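 NCI-60 single-dose screen, 10^-5 M final. Cells grown in RPMI 1640 with 5% FBS and 2 mM L-glutamine, seeded at 5,000–40,000 cells/well by doubling time. Preincubated 24 h at 37°C, 5% CO2. Compound in DMSO, diluted in medium with gentamicin, then 48 h exposure. Fixed with cold TCA, SRB stained, A515 read. Percent growth vs untreated control, time-zero plate corrected.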

[4] = tested on: Malme-3M; assay: Growth inhibition of human MALME-3M cells assessed as cell growth at 10^-5 M after 48 hrs by sulforhodamine B assay relative to control; type: functional; conditions: read-out: Activity; method in brief: as §1
[5] = tested on: LOX IMVI; assay: Growth inhibition of human LOXIMVI cells assessed as cell growth at 10^-5 M after 48 hrs by sulforhodamine B assay relative to control; type: functional; conditions: read-out: Activity; method in brief: as §1
[6] = tested on: NCI-H522; assay: Growth inhibition of human NCI-H522 cells assessed as cell growth at 10^-5 M after 48 hrs by sulforhodamine B assay relative to control; type: functional; conditions: NCI-H522, 48 h, read-out: Activity; method in brief: as §1
[7] = molecular target: T1, Cathepsin K (Homo sapiens, UniProt P43235); assay: Inhibition of human cathepsin K
T1 sequence (P43235 whole entry): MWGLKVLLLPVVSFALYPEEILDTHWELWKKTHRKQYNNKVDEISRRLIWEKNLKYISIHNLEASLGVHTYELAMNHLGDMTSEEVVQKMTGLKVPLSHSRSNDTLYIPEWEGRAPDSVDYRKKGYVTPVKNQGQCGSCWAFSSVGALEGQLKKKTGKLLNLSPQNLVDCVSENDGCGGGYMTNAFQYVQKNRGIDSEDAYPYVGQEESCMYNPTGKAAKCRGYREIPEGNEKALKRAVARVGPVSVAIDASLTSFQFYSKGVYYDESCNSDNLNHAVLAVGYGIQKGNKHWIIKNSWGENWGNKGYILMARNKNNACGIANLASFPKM

[8] = tested on: UO-31; assay: Growth inhibition of human UO31 cells assessed as cell growth at 10^-5 M after 48 hrs by sulforhodamine B assay relative to control; type: functional; conditions: UO-31, 48 h, read-out: Activity; method in brief: as §2
[9] = tested on: SF-539; assay: Growth inhibition of human SF539 cells assessed as cell growth at 10^-5 M after 48 hrs by sulforhodamine B assay relative to control; type: functional; conditions: SF-539, 48 h, read-out: Activity; method in brief: as §1
[10] = tested on: MDA-MB-435; assay: Growth inhibition of human MDA-MB-435 cells assessed as cell growth at 10^-5 M after 48 hrs by sulforhodamine B assay relative to control; type: functional; conditions: MDA-MB-435, 48 h, read-out: Activity; method in brief: as §1
[11] = molecular target: T2, Vitamin D3 receptor (Homo sapiens, UniProt P11473); assay: Inhibition of human vitamin D3 receptor
T2 sequence (P11473 whole entry): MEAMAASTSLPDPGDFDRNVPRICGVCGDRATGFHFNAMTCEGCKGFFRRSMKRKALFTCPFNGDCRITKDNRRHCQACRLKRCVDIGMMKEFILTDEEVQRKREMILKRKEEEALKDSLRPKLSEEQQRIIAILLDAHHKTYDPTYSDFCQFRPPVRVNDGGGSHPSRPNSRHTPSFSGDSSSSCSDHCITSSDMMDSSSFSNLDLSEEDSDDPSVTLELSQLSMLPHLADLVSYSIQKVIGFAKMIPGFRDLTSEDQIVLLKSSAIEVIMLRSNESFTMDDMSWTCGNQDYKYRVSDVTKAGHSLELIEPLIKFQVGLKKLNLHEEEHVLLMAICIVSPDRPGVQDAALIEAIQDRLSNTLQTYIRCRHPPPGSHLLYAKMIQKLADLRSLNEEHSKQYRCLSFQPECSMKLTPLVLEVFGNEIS

[12] = tested on: KM12; assay: Growth inhibition of human KM12 cells assessed as cell growth at 10^-5 M after 48 hrs by sulforhodamine B assay relative to control; type: functional; conditions: KM12, 48 h, read-out: Activity; method in brief: as §1
[13] = tested on: SN12C; assay: Growth inhibition of human SN12C cells assessed as cell growth at 10^-5 M after 48 hrs by sulforhodamine B assay relative to control; type: functional; conditions: read-out: Activity; method in brief: as §1
[14] = tested on: MDA-MB-231; assay: Growth inhibition of human MDA-MB-231 cells assessed as cell growth at 10^-5 M after 48 hrs by sulforhodamine B assay relative to control; type: functional; conditions: MDA-MB-231, 48 h, read-out: Activity; method in brief: as §1
[15] = Growth inhibition of human Hs 578T cells assessed as cell growth at 10^-5 M after 48 hrs by sulforhodamine B assay relative to control; type: functional; conditions: read-out: Activity; method in brief: as §1
[16] = molecular target: Proto-oncogene tyrosine-protein kinase Src (Homo sapiens, UniProt P12931); assay: Inhibition of human SRC
[17] = tested on: HL-60(TB); assay: Growth inhibition of human HL-60(TB) cells assessed as cell growth at 10^-5 M after 48 hrs by sulforhodamine B assay relative to control; type: functional; conditions: HL-60, 48 h, read-out: Activity
Method in brief: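 NCI-60 one-dose screen at 10^-5 M. Cells were grown in RPMI 1640 with 5% FBS and 2 mM L-glutamine and plated at 5,000–40,000 cells/well. They were preincubated 24 h at 37°C under 5% CO2, then exposed for 48 h. Suspension cells were fixed with 80% TCA (16% final) and stained with 0.4% SRB, read at 515 nm. Percent growth is versus untreated control, corrected for time-zero.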

[18] = Growth inhibition of human HCC2998 cells assessed as cell growth at 10^-5 M after 48 hrs by sulforhodamine B assay relative to control; type: functional; conditions: HCC 2998, 48 h, read-out: Activity; method in brief: as §1
[19] = tested on: SK-OV-3; assay: Growth inhibition of human SKOV3 cells assessed as cell growth at 10^-5 M after 48 hrs by sulforhodamine B assay relative to control; type: functional; conditions: SK-OV-3, 48 h, read-out: Activity; method in brief: as §1
[20] = tested on: U-251; assay: Growth inhibition of human U251 cells assessed as cell growth at 10^-5 M after 48 hrs by sulforhodamine B assay relative to control; type: functional; conditions: U-251, 48 h, read-out: Activity; method in brief: as §2
[21] = molecular target: Epidermal growth factor receptor (Homo sapiens, UniProt P00533); assay: Inhibition of human EGFR
Epidermal growth factor receptor, sequence (P00533 whole entry): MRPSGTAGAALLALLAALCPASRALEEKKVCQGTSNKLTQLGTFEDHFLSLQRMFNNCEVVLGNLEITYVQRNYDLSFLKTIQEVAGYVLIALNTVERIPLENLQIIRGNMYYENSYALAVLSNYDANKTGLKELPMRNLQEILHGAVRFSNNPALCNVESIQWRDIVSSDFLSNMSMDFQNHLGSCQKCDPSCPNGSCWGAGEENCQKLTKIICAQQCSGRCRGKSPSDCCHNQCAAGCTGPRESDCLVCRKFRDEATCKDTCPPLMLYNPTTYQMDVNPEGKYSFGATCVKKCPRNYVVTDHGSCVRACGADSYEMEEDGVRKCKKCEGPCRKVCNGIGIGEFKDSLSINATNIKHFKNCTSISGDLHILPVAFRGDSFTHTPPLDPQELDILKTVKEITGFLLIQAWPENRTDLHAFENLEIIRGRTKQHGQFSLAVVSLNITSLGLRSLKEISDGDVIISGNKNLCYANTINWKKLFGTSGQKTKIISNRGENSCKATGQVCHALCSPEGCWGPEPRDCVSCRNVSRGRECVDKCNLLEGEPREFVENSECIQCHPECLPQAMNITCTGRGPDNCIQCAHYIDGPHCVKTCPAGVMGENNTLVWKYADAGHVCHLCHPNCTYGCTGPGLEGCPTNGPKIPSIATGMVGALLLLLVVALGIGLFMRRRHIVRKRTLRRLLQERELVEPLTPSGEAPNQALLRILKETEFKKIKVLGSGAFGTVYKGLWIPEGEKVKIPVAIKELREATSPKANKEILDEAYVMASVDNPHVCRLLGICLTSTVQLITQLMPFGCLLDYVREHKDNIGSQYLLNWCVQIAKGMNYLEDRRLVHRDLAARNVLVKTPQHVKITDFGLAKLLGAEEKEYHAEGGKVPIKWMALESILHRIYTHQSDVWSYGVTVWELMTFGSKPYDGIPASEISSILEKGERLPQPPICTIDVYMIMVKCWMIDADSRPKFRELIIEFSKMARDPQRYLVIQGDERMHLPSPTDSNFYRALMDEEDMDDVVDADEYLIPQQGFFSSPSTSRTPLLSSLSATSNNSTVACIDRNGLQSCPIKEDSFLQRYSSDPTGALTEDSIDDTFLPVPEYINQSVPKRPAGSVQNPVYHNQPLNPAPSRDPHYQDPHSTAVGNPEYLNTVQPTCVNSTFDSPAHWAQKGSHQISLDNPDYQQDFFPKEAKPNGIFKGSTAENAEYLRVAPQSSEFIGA

Proto-oncogene tyrosine-protein kinase Src, sequence (P12931 2-536 limits assumed): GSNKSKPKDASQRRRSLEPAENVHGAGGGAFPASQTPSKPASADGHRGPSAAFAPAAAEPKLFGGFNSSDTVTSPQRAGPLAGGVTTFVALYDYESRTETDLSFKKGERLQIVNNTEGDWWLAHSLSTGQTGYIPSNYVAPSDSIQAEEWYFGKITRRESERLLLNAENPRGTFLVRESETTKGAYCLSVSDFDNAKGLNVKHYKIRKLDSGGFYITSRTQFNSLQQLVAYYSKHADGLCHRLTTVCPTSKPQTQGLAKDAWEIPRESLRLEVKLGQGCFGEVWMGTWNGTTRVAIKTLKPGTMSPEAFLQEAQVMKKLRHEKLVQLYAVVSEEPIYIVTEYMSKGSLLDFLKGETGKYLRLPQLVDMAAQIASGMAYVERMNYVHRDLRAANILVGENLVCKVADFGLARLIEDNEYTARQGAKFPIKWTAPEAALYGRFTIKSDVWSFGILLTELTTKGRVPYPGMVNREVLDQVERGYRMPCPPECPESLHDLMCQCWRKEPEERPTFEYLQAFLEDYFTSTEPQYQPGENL

Row | SMILES | growth at 10 µM [1] [%] | growth at 10 µM [2] [%] | growth at 10 µM [3] [%] | growth at 10 µM [4] [%] | growth at 10 µM [5] [%] | growth at 10 µM [6] [%] | Ki [7] [µM] | growth at 10 µM [8] [%] | growth at 10 µM [9] [%] | growth at 10 µM [10] [%] | Ki [11] [µM] | growth at 10 µM [12] [%] | growth at 10 µM [13] [%] | growth at 10 µM [14] [%] | growth at 10 µM [15] [%] | Ki [16] [µM] | growth at 10 µM [17] [%] | growth at 10 µM [18] [%] | growth at 10 µM [19] [%] | growth at 10 µM [20] [%] | also measured
1 | Cc1ccc(-c2csc(=N)n2CC(=O)N2CCN(c3ccccc3)CC2)cc1 | 104 | 105 | 98.8 | 118 | 96.8 | 95.5 | 10.8 | 78.8 | 100 | 92.2 | 1.03 | 104 | 85.2 | 78.8 | 88.2 | 13.5 | 127 | 104 | 89.2 | 95.3 | Ki [21]: 2.97 µM
2 | N=c1scc(-c2ccc(Cl)cc2)n1CC(=O)N1CCN(c2ccccc2)CC1 | 114 | 105 | 88 | 107 | 103 | 76.9 | 11.1 | 91 | 100 | 92.2 | 3.07 | 108 | 99.8 | 114 | 106 | 1.9 | 89.8 | 95.6 | 109 | 89.6 | Ki [21]: 5.82 µM
3 | N=c1scc(-c2ccccc2)n1CC(=O)N1CCN(c2ccccc2)CC1 | 111 | 101 | 89.9 | 94.2 | 90.7 | 85.1 | 11.6 | 58 | 97.2 | 96.5 | 1.6 | 104 | 101 | 95 | 96.5 | 14.1 | 99 | 100 | 94.5 | 91.2 | Ki [21]: 4.68 µM
4 | CC(=O)N1CCN(C(=O)Cn2c(-c3ccc(C)cc3)csc2=N)CC1 | 110 | 101 | 81.3 | 121 | 85.5 | 76.9 | 24 | 83.1 | 99.9 | 80.6 | 2.84 | 99.4 | 87.4 | 75.3 | 105 | 15.3 | 108 | 101 | 103 | 85 | Ki [21]: 6.09 µM
5 | CC(=O)N1CCN(C(=O)Cn2c(-c3ccc(Cl)cc3)csc2=N)CC1 | 99 | 95.1 | 74.7 | 133 | 93.8 | 62.1 | 24.2 | 89.1 | 90.2 | 85.3 | 2.28 | 95.2 | 88.6 | 111 | 104 | 14.8 | 98 | 98.9 | 92.4 | 85.9 | Ki [21]: 8.58 µM
6 | Cc1ccc(-c2csc(=N)n2CC(=O)N2CCN(C)CC2)cc1 | 109 | 96.7 | 86.5 | 128 | 89.1 | 80.6 | 8.71 | 83.1 | 101 | 83.4 | 17.1 | 104 | 93.2 | 83.4 | 101 | 4.73 | 109 | 103 | 111 | 83.9 | Ki [21]: 27.4 µM
7 | CC(=O)N1CCN(C(=O)Cn2c(-c3ccccc3)csc2=N)CC1 | 112 | 100 | 88.7 | 141 | 94.3 | 81.3 | 21.9 | 60.4 | 91.6 | 105 | 4.66 | 102 | 95.8 | 95.4 | 110 | 34.3 | 111 | 107 | 89.4 | 96.9 | Ki [21]: 16.8 µM
8 | CN1CCN(C(=O)Cn2c(-c3ccc(Cl)cc3)csc2=N)CC1 | 99 | 98.4 | 78.5 | 99.6 | 96.8 | 86.7 | 4.58 | 89.2 | 100 | 92.2 | 3.66 | 98.7 | 92.8 | 103 | 106 | 3.23 | 102 | 97.5 | 92.5 | 91.2 | Ki [21]: 15.6 µM
9 | CN1CCN(C(=O)Cn2c(-c3ccccc3)csc2=N)CC1 | 104 | 96.2 | 74.1 | 89.1 | 87.3 | 82.3 | 6.22 | 78.8 | 98.7 | 104 | 28.3 | 102 | 85.2 | 78.8 | 88.2 | 7.91 | 100 | 101 | 89.2 | 88.2 | Ki [21]: 41.6 µM
